Data taken from ChEMBL document CHEMBL1165950, “Design and synthesis of new potent anticancer pyrazoles with high FLT3 kinase inhibitory selectivity” (Bioorg Med Chem, 2010).

Legend:
Format in all cases: functional
NCI-H322M [1] = test: Cytotoxicity against human NCI-H322M cells assessed as cell growth at 0.001 uM after 48 hrs by sulforhodamine B assay; settings: read-out: Activity
NCI-H322M [2] = test: Cytotoxicity against human NCI-H322M cells assessed as cell growth at 0.01 uM after 48 hrs by sulforhodamine B assay; settings: read-out: Activity
HT-29 [3] = test: Cytotoxicity against human HT-29 cells assessed as cell growth at 10 uM; settings: read-out: Activity
In short: (§1)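 Single-dose NCI-60 screen at 10 µM. Cells were grown in RPMI 1640 with 5% FBS and 2 mM L-glutamine, then treated for 48 h at 37 °C. Protein was measured by SRB staining with absorbance at 515 nm. Percentage growth was recorded, and inhibition percentage was calculated as 100 minus growth percentage.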

M14 [4] = test: Cytotoxicity against human M14 cells assessed as cell growth at 10 uM; settings: read-out: Activity
In short: (§2)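 NCI-60 screen: cells grown in RPMI 1640 with 5% FBS and 2 mM L-glutamine, plated at 5000–40,000 cells/well according to doubling time, and preincubated 24 h at 37 °C, 5% CO2. The single 10 µM dose (DMSO stock) was added, then incubated 48 h. Cells were TCA-fixed and stained with 0.4% SRB, read at 515 nm, and growth % calculated against time-zero and control plates.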

CCRF-CEM = test: Cytotoxicity against human CCRF-CEM cells assessed as cell growth at 0.01 uM after 48 hrs by sulforhodamine B assay; settings: read-out: Activity
In short: (§3)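 NCI-60 five-dose screen. Cells were grown in RPMI 1640 with 5% FBS and 2 mM L-glutamine, plated at 5000–40,000 cells/well and preincubated for 24 h. Time-zero plates were TCA-fixed. DMSO-solubilized drug was added at five concentrations (10-fold or ½-log serial dilutions) for 48 h at 37 °C, 5% CO2. Cells were TCA-fixed, stained with 0.4% SRB and read at 515 nm. Percent growth used time-zero, control and test absorbances.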

M14 [5] = test: Cytotoxicity against human M14 cells assessed as cell growth at 10 uM after 48 hrs by sulforhodamine B assay; settings: M14, 48 h, read-out: Activity
SNB-75 = test: Cytotoxicity against human SNB75 cells assessed as cell growth at 0.01 uM after 48 hrs by sulforhodamine B assay; settings: SNB-75, 48 h, read-out: Activity
LOX IMVI [6] = test: Cytotoxicity against human LOXIMVI cells assessed as cell growth at 1 uM after 48 hrs by sulforhodamine B assay; settings: read-out: Activity
OVCAR-8 = test: Cytotoxicity against human OVCAR8 cells assessed as cell growth at 10 uM after 48 hrs by sulforhodamine B assay; settings: OVCAR-8, 48 h, read-out: Activity
CAKI-1 = test: Cytotoxicity against human Caki1 cells assessed as cell growth at 0.001 uM after 48 hrs by sulforhodamine B assay; settings: CAKI-1, 48 h, read-out: Activity
SK-MEL-2 = test: Cytotoxicity against human SK-MEL-2 cells assessed as cell growth at 10 uM; settings: read-out: Activity; in short: as §2
UACC-62 = test: Cytotoxicity against human UACC62 cells assessed as cell growth at 10 uM after 48 hrs by sulforhodamine B assay; settings: UACC-62, 48 h, read-out: Activity
KM12 = test: Growth inhibition of human KM12 cells after 48 hrs by sulforhodamine B assay; settings: KM12, 48 h
In short: (§4)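 NCI 60-cell screen, five-dose mode. Cells grown in RPMI 1640 with 5% FBS and 2 mM L-glutamine and plated at 5000-40,000 cells/well according to doubling time. After 24 h preincubation, a Tz plate was TCA-fixed. Five concentrations (10-fold or 1/2 log dilutions) were applied for 48 h at 37 °C. SRB staining read at 515 nm. IC50 taken from [(Ti-Tz)/(C-Tz)]×100 = 50.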

MOLT-4 = test: Cytotoxicity against human MOLT4 cells assessed as cell growth at 100 nM after 48 hrs by sulforhodamine B assay; settings: MOLT-4, 48 h, read-out: Activity
LOX IMVI [7] = test: Cytotoxicity against human LOXIMVI cells assessed as cell growth at 0.001 uM after 48 hrs by sulforhodamine B assay; settings: read-out: Activity
UACC-257 = test: Cytotoxicity against human UACC257 cells assessed as cell growth at 10 uM after 48 hrs by sulforhodamine B assay; settings: UACC-257, 48 h, read-out: Activity
SF-295 [8] = test: Cytotoxicity against human SF295 cells assessed as cell growth at 1 uM after 48 hrs by sulforhodamine B assay; settings: SF-295, 48 h, read-out: Activity
NCI-H23 = test: Cytotoxicity against human NCI-H23 cells assessed as cell growth at 100 nM after 48 hrs by sulforhodamine B assay; settings: NCI-H23, 48 h, read-out: Activity
A498 [9] = test: Cytotoxicity against human A498 cells assessed as cell growth at 1 uM after 48 hrs by sulforhodamine B assay; settings: A498, 48 h, read-out: Activity; in short: as §3
SNB-19 = test: Cytotoxicity against human SNB19 cells assessed as cell growth at 10 uM after 48 hrs by sulforhodamine B assay; settings: SNB-19, 48 h, read-out: Activity
UO-31 = test: Cytotoxicity against human UO31 cells assessed as cell growth at 100 nM after 48 hrs by sulforhodamine B assay; settings: UO-31, 48 h, read-out: Activity
A498 [10] = test: Cytotoxicity against human A498 cells assessed as cell growth at 0.01 uM after 48 hrs by sulforhodamine B assay; settings: A498, 48 h, read-out: Activity; in short: as §3
HCT-116 = test: Cytotoxicity against human HCT116 cells assessed as cell growth at 0.001 uM after 48 hrs by sulforhodamine B assay; settings: HCT-116, 48 h, read-out: Activity
EKVX = test: Cytotoxicity against human EKVX cells assessed as cell growth at 10 uM after 48 hrs by sulforhodamine B assay; settings: read-out: Activity
SF-295 [11] = test: Cytotoxicity against human SF295 cells assessed as cell growth at 10 uM; settings: read-out: Activity; in short: as §2
HT-29 [12] = test: Cytotoxicity against human HT-29 cells assessed as cell growth at 1 uM after 48 hrs by sulforhodamine B assay; settings: HT-29, 48 h, read-out: Activity
HOP-62 = test: Growth inhibition of human HOP62 cells after 48 hrs by sulforhodamine B assay; settings: HOP-62, 48 h; in short: as §4
DU-145 = test: Cytotoxicity against human DU145 cells assessed as cell growth at 10 uM; settings: read-out: Activity; in short: as §1
U-251 = test: Cytotoxicity against human U251 cells assessed as cell growth at 10 uM after 48 hrs by sulforhodamine B assay; settings: U-251, 48 h, read-out: Activity
SW-620 = test: Cytotoxicity against human SW620 cells assessed as cell growth at 10 uM; settings: read-out: Activity; in short: as §2
HT-29 [13] = test: Cytotoxicity against human HT-29 cells assessed as cell growth at 100 nM after 48 hrs by sulforhodamine B assay; settings: HT-29, 48 h, read-out: Activity
Malme-3M = test: Cytotoxicity against human MALME-3M cells assessed as cell growth at 0.01 uM after 48 hrs by sulforhodamine B assay; settings: read-out: Activity

Work on `COc1cc(C)cc(-c2c(-c3ccnc(-c4ccc(C(C)=O)cc4)c3)cnn2CC#N)c1` yielded a growth at 0.001 µM (NCI-H322M [1]) of 102%, a growth at 0.01 µM (NCI-H322M [2]) of 95% and a growth at 10 µM (HT-29 [3]) of 15.2%. For the same compound, the growth at 10 µM (M14 [4]) was 50.5%, the growth at 0.01 µM (CCRF-CEM) was 93% and the growth at 10 µM (M14 [5]) was 2%. It also gave a growth at 0.01 µM (SNB-75) of 78%, a growth at 1 µM (LOX IMVI [6]) of 19% and a growth at 10 µM (OVCAR-8) of 10%. It also gave a growth at 0.001 µM (CAKI-1) of 104%, a growth at 10 µM (SK-MEL-2) of 73.7% and a growth at 10 µM (UACC-62) of 35%. For the same compound, the GI50 (KM12) was 2.87 µM, the TGI (KM12) was greater than 100 µM and the CC50 (KM12; read-out: LC50 (the source's name)) was greater than 100 µM. The growth at 0.1 µM (MOLT-4) was 81%, the growth at 0.001 µM (LOX IMVI [7]) was 101% and the growth at 10 µM (UACC-257) was 36%. For the same compound, the growth at 1 µM (SF-295 [8]) was 39%, the growth at 0.1 µM (NCI-H23) was 95% and the growth at 1 µM (A498 [9]) was 17%. For the same compound, the growth at 10 µM (SNB-19) was 66%, the growth at 0.1 µM (UO-31) was 78% and the growth at 0.01 µM (A498 [10]) was 77%. The growth at 0.001 µM (HCT-116) was 97%, the growth at 10 µM (EKVX) was 46% and the growth at 10 µM (SF-295 [11]) was 93.2%. The growth at 1 µM (HT-29 [12]) was 7%, the GI50 (HOP-62) was 3.35 µM and the LC50 (50% lethal concentration) (HOP-62) was greater than 100 µM. For the same compound, the TGI (HOP-62) was greater than 100 µM, the growth at 10 µM (DU-145) was 103% and the growth at 10 µM (U-251) was 13%. The growth at 10 µM (SW-620) was 56.1%, the growth at 0.1 µM (HT-29 [13]) was 95% and the growth at 0.01 µM (Malme-3M) was 93%.
